# Data taken from paper PMC9366314 (Acta Pharmaceutica Sinica. B, 2022).
# Tests used:
# Assay type in all cases: cell-based
# [1] = system: 92.1 cells (GNAQ Q209L mutation); experiment: Cell proliferation inhibition assay; settings: 72 h, read-out: Antiproliferation (IC50, μmol/L) 92.1
# Method in brief: (§1)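 Uveal melanoma cells were grown in RPMI-1640 with 10% FBS at 37 °C, 5% CO2. They were resuspended at 3 × 10^3 cells/mL, seeded and left overnight. Cells were exposed to a concentration series of test compound for 72 h. CCK-8 was added for 2–4 h and absorbance read at 450 nm. IC50 values were fitted from the curves and reported as mean ± SEM, n = 3.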
# [2] = system: MP41 cells (GNA11 Q209L mutation); experiment: Cell proliferation inhibition assay; settings: MP41, 72 h, read-out: Antiproliferation (IC50, μmol/L) MP41
# Method in brief: as §1
# [3] = system: Gαq/11; experiment: IP1 accumulation assay; settings: CHO-M1 cells, mean ± SEM (n = 3)
Compound,IC50 [1] [µmol/L],IC50 [2] [µmol/L],IP1 inhibition at 10 μmol/L [3] [%]
CC[C@H](C)[C@H](N)C(=O)N1CCn2cc(-c3ccccn3)nc2[C@@H]1CC1CCCCC1 [GQ220],> 40,> 40,20.8 ± 1.1
CC[C@H](C)[C@H](N)C(=O)N1CCn2cc(-c3cccnc3)nc2[C@@H]1CC1CCCCC1 [GQ221],> 40,> 40,20.0 ± 0.6
CC[C@H](C)[C@H](N)C(=O)N1CCn2cc(-c3ccncc3)nc2[C@@H]1CC1CCCCC1 [GQ222],> 40,> 40,27.0 ± 5.2
CC[C@H](C)[C@H](N)C(=O)N1CCn2cc(-c3ccco3)nc2[C@@H]1CC1CCCCC1 [GQ223],> 40,> 40,16.6 ± 1.2
CC[C@H](C)[C@H](N)C(=O)N1CCn2cc(-c3ccoc3)nc2[C@@H]1CC1CCCCC1 [GQ224],> 40,> 40,31.5 ± 6.0
CC[C@H](C)[C@H](N)C(=O)N1CCn2cc(-c3cccs3)nc2[C@@H]1CC1CCCCC1 [GQ225],18.8 ± 1.7,25.3 ± 0.9,28.7 ± 1.6
CC[C@H](C)[C@H](N)C(=O)N1CCn2cc(-c3nccs3)nc2[C@@H]1CC1CCCCC1 [GQ226],> 40,> 40,29.5 ± 3.0
CC[C@H](C)[C@H](N)C(=O)N1CCn2cc(C3CCCCC3)nc2[C@@H]1CC1CCCCC1 [GQ227],21.6 ± 0.6,21.2 ± 0.5,18.4 ± 0.9
CC[C@H](C)[C@H](N)C(=O)N1CCn2cc(C3=CCCCC3)nc2[C@@H]1CC1CCCCC1 [GQ228],19 ± 0.6,11 ± 0.1,24.8 ± 1.5
CC[C@H](C)[C@H](N)C(=O)N1CCn2cc(C3CCCC3)nc2[C@@H]1CC1CCCCC1 [GQ229],> 40,> 40,15.8 ± 1.8
CC[C@H](C)[C@H](N)C(=O)N1CCn2cc(C3CCNCC3)nc2[C@@H]1CC1CCCCC1 [GQ230],> 40,> 40,13.7 ± 0.6
CC[C@H](C)[C@H](N)C(=O)N1CCn2cc(C3CCOCC3)nc2[C@@H]1CC1CCCCC1 [GQ231],> 40,> 40,20.6 ± 2.1
CC[C@H](C)[C@H](N)C(=O)N1CCn2cc(C3CCC(C)(C)CC3)nc2[C@@H]1CC1CCCCC1 [GQ232],16.1 ± 1,19.8 ± 0.1,10.9 ± 0.7
CC[C@H](C)[C@H](N)C(=O)N1CCn2cc(C3CCC(F)(F)CC3)nc2[C@@H]1CC1CCCCC1 [GQ233],> 40,> 40,22.2 ± 1.9
CC[C@H](C)[C@H](N)C(=O)N1CCn2cc(C(C)C)nc2[C@@H]1CC1CCCCC1 [GQ234],> 40,> 40,10.8 ± 1.4
CCc1cn2c(n1)[C@H](CC1CCCCC1)N(C(=O)[C@@H](N)[C@@H](C)CC)CC2 [GQ235],> 40,> 40,22.3 ± 1.3
CC[C@H](C)[C@H](N)CN1CCn2cc(-c3ccccc3)nc2[C@@H]1CC1CCCCC1 [GQ236],9.3 ± 0.5,10.1 ± 0.2,48.4 ± 2.4
CC(C)C[C@H](N)CN1CCn2cc(-c3ccccc3)nc2[C@@H]1CC1CCCCC1 [GQ237],5.8 ± 0.1,4 ± 1.3,43.0 ± 3.3
CC(C)[C@H](N)CN1CCn2cc(-c3ccccc3)nc2[C@@H]1CC1CCCCC1 [GQ238],7.3 ± 0.7,6.2 ± 0.7,34.4 ± 1.7
C[C@H](N)CN1CCn2cc(-c3ccccc3)nc2[C@@H]1CC1CCCCC1 [GQ239],11.6 ± 0.6,6 ± 0.6,50.2 ± 5.2
NCCN1CCn2cc(-c3ccccc3)nc2[C@@H]1CC1CCCCC1 [GQ240],9.6 ± 0.6,7.4 ± 0.3,22.5 ± 4.2
CC[C@H](N)CN1CCn2cc(-c3ccccc3)nc2[C@@H]1CC1CCCCC1 [GQ241],6.6 ± 0.2,5.9 ± 0.5,31.3 ± 9.0
CCC[C@H](N)CN1CCn2cc(-c3ccccc3)nc2[C@@H]1CC1CCCCC1 [GQ242],4.7 ± 0.4,5 ± 0.1,41.0 ± 6.0

Compound,IC50 [1] [µmol/L],IC50 [2] [µmol/L],IP1 inhibition at 10 μmol/L [3] [%]
CC(C)(C)[C@H](N)CN1CCn2cc(-c3ccccc3)nc2[C@@H]1CC1CCCCC1 [GQ243],9.6 ± 0.7,5.7 ± 0.7,41.6 ± 5.8
N[C@@H](CC1CCCCC1)CN1CCn2cc(-c3ccccc3)nc2[C@@H]1CC1CCCCC1 [GQ244],9 ± 1.3,5.6 ± 0.3,45.8 ± 10.5
N[C@H](CN1CCn2cc(-c3ccccc3)nc2[C@@H]1CC1CCCCC1)C1CCCCC1 [GQ245],5.7 ± 0.1,5 ± 0.3,46.8 ± 8.6
N[C@H](CS)CN1CCn2cc(-c3ccccc3)nc2[C@@H]1CC1CCCCC1 [GQ246],15.8 ± 1,14.9 ± 0.8,40.4 ± 7.0
CSCC[C@H](N)CN1CCn2cc(-c3ccccc3)nc2[C@@H]1CC1CCCCC1 [GQ247],6 ± 0.3,5.6 ± 0.2,44.5 ± 3.4
N[C@H](CO)CN1CCn2cc(-c3ccccc3)nc2[C@@H]1CC1CCCCC1 [GQ248],10.9 ± 0.5,7.9 ± 0.7,49.7 ± 9.5
C[C@H](O)[C@H](N)CN1CCn2cc(-c3ccccc3)nc2[C@@H]1CC1CCCCC1 [GQ249],11.4 ± 0.3,5.8 ± 0.6,44.1 ± 3.0
N[C@@H](CCO)CN1CCn2cc(-c3ccccc3)nc2[C@@H]1CC1CCCCC1 [GQ250],10.4 ± 0.2,6.9 ± 1,41.8 ± 2.7
N[C@@H](CCCO)CN1CCn2cc(-c3ccccc3)nc2[C@@H]1CC1CCCCC1 [GQ251],12.6 ± 0.7,7.4 ± 0.8,51.2 ± 4.9
NCC[C@H](N)CN1CCn2cc(-c3ccccc3)nc2[C@@H]1CC1CCCCC1 [GQ252],3.5 ± 0.3,5.2 ± 0.7,35.9 ± 7.3
NCCC[C@H](N)CN1CCn2cc(-c3ccccc3)nc2[C@@H]1CC1CCCCC1 [GQ253],9.7 ± 0.4,9.2 ± 0.6,32.4 ± 1.0
NCCCC[C@H](N)CN1CCn2cc(-c3ccccc3)nc2[C@@H]1CC1CCCCC1 [GQ254],11.2 ± 0.7,8 ± 0.6,44.2 ± 0.3
N=C(N)NCCC[C@H](N)CN1CCn2cc(-c3ccccc3)nc2[C@@H]1CC1CCCCC1 [GQ255],> 40,> 40,27.7 ± 6.7
N[C@@H](Cc1ccc(O)cc1)CN1CCn2cc(-c3ccccc3)nc2[C@@H]1CC1CCCCC1 [GQ256],8.7 ± 0.7,9 ± 1.2,47.6 ± 5.0
N[C@@H](Cc1c[nH]c2ccccc12)CN1CCn2cc(-c3ccccc3)nc2[C@@H]1CC1CCCCC1 [GQ257],9.6 ± 0.5,6 ± 0.3,33.2 ± 1.3
N[C@@H](Cc1ccccc1)CN1CCn2cc(-c3ccccc3)nc2[C@@H]1CC1CCCCC1 [GQ258],11.6 ± 1.4,7.9 ± 1.5,48.3 ± 6.5
N[C@@H](Cc1c[nH]cn1)CN1CCn2cc(-c3ccccc3)nc2[C@@H]1CC1CCCCC1 [GQ259],10.7 ± 0.8,5.8 ± 0.6,36.3 ± 0.9
c1ccc(-c2cn3c(n2)[C@H](CC2CCCCC2)N(C[C@@H]2CCCN2)CC3)cc1 [GQ260],11.6 ± 1.2,6.7 ± 0.6,53.4 ± 7.0
c1ccc(-c2cn3c(n2)[C@H](CC2CCCCC2)N(C[C@@H]2CCCCN2)CC3)cc1 [GQ261],11 ± 0.5,6.2 ± 0.8,27.0 ± 5.1
CC(C)[C@H]1c2nc(-c3ccccc3)cn2CCN1C[C@@H]1CCCN1C [GQ264],> 40,> 40,5.9 ± 1.1
CC(C)[C@@H]1c2nc(-c3ccccc3)cn2CCN1C[C@@H]1CCCN1C [GQ265],> 40,> 40,13.5 ± 0.5
CC(C)C[C@@H]1c2nc(-c3ccccc3)cn2CCN1C[C@@H]1CCCN1C [GQ266],> 40,> 40,17.5 ± 1.1
CN1CCC[C@H]1CN1CCn2cc(-c3ccccc3)nc2[C@@H]1C1CCCCC1 [GQ267],> 40,> 40,8.9 ± 0.8
